How the values were obtained:
[1] = Phototoxicity against human HaCaT cells assessed as cell viability at 1 uM after irradiation with light at 180 J/cm'2 for 30 mins by MTT assay; assay type: functional; conditions: light or radiation study, 0.5 h, read-out: Activity
Procedure, shortened: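 HaCaT screen at 1 µM porphyrin. Light 100 mW/cm² for 30 min (fluence 180 J/cm²). Viability by MTT, given as percent.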

[2] = Photostability of compound in aqueous media assessed as amount of soret band remaining after irradiation with white light at 100 mW/cm'2 for 30 mins by UV-spectrophotometric analysis; assay type: physicochemical; conditions: read-out: Stability
Procedure, shortened: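 Porphyrin in aqueous medium under white light, 100 mW/cm², sampled at intervals up to 30 min. Soret band absorbance tracked and given as percent remaining of the original.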

[3] = Induction of singlet oxygen production assessed as amount of DPiBF remaining after irradiation with light at 9 mW/cm'2 for 30 mins by DPiBF photooxidation based spectrophotometric analysis (reference value: 80%); assay type: physicochemical; conditions: 0.5 h
Procedure, shortened: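 Singlet oxygen measured by DPiBF photooxidation in DMF. Light at 9 mW/cm² for 30 min. DPiBF absorbance at 415 nm reported as percent of the starting value.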

[4] = Phototoxicity against human HaCaT cells assessed as reduction in cell viability after irradiation with white light at 120 J/cm'2 for 20 mins by MTT assay; assay type: functional, cell-based; conditions: light or radiation study
Procedure, shortened: (§1)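 HaCaT PDT at 0.01, 0.03, 0.1, 0.3 and 1 µM porphyrin (untreated control as 0). Light 100 mW/cm² for 20 min (fluence 120 J/cm²). Viability by MTT. IC50 estimated from the roughly linear concentration–viability relationship.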

[5] = Phototoxicity against human HaCaT cells assessed as cell viability at 0.01 uM after irradiation with white light at 120 J/cm'2 for 20 mins by MTT assay; assay type: functional; conditions: light or radiation study, read-out: Activity; procedure, shortened: as §1
[6] = Dark toxicity against human HaCaT cells assessed as reduction in cell viability at >0.1 uM after 24 hrs by MTT assay; assay type: cell-based
Procedure, shortened: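 HaCaT keratinocytes held with porphyrin in the dark for 24 h, no light exposure, over 0.01–1 µM (untreated control as 0). Viability read by MTT.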

Structure (SMILES)	viability at 1 µM [1]	remaining at 0.5 h [2]	Activity [3]	IC50 [4]	viability at 0.01 µM [5]	Activity [6]
Clc1ccc(-c2c3nc(c(-c4ccc(Cl)cc4)c4ccc([nH]4)c(-c4ccc(Cl)cc4)c4nc(c(-c5ccc(Cl)cc5)c5ccc2[nH]5)C=C4)C=C3)cc1	100%	–	–	–	–	–
C[n+]1ccc(-c2c3nc(c(-c4cc[n+](C)cc4)c4ccc([nH]4)c(-c4cc[n+](C)cc4)c4nc(c(-c5cc[n+](C)cc5)c5ccc2[nH]5)C=C4)C=C3)cc1.[I-].[I-].[I-].[I-]	26.6%	98%	22%	59 nM	–	–
Nc1ccc(-c2c3nc(c(-c4ccccc4)c4ccc([nH]4)c(-c4ccccc4)c4nc(c(-c5ccccc5)c5ccc2[nH]5)C=C4)C=C3)cc1	100%	96%	59%	–	–	–
Cc1ccc(-c2c3nc(c(-c4ccc(C)cc4)c4ccc([nH]4)c(-c4ccc(C)cc4)c4nc(c(-c5ccc(C)cc5)c5ccc2[nH]5)C=C4)C=C3)cc1	100%	–	–	–	–	–
CC(=O)Oc1ccc(-c2c3nc(c(-c4ccc(OC(C)=O)cc4)c4ccc([nH]4)c(-c4ccc(OC(C)=O)cc4)c4nc(c(-c5ccc(OC(C)=O)cc5)c5ccc2[nH]5)C=C4)C=C3)cc1	100%	83%	29%	–	–	–
C[n+]1ccc(-c2c3nc(c(-c4ccccc4)c4ccc([nH]4)c(-c4ccccc4)c4nc(c(-c5cc[n+](C)cc5)c5ccc2[nH]5)C=C4)C=C3)cc1.[I-].[I-]	23.2%	92%	20%	52.3 nM	69%	Toxic
COc1ccc(-c2c3nc(c(-c4ccc(OC)cc4)c4ccc([nH]4)c(-c4ccc(OC)cc4)c4nc(c(-c5ccc(OC)cc5)c5ccc2[nH]5)C=C4)C=C3)cc1	100%	97%	28%	–	–	–
O=[N+]([O-])c1ccc(-c2c3nc(c(-c4ccccc4)c4ccc([nH]4)c(-c4ccc([N+](=O)[O-])cc4)c4nc(c(-c5ccccc5)c5ccc2[nH]5)C=C4)C=C3)cc1	95.2%	97%	28%	–	–	–
C1=Cc2nc1c(-c1ccc3ccccc3c1)c1ccc([nH]1)c(-c1ccc3ccccc3c1)c1nc(c(-c3ccc4ccccc4c3)c3ccc([nH]3)c2-c2ccc3ccccc3c2)C=C1	100%	–	25%	–	–	–
C[n+]1ccc(-c2c3nc(c(-c4cc[n+](C)cc4)c4ccc([nH]4)c(-c4cc[n+](C)cc4)c4nc(c(-c5ccccc5)c5ccc2[nH]5)C=C4)C=C3)cc1.[I-].[I-].[I-]	23.9%	97%	12%	67 nM	–	–
C[n+]1ccc(-c2c3nc(c(-c4ccccc4)c4ccc([nH]4)c(-c4ccccc4)c4nc(c(-c5ccccc5)c5ccc2[nH]5)C=C4)C=C3)cc1.[I-]	29.4%	–	13%	602 nM	–	–
O=[N+]([O-])c1ccc(-c2c3nc(c(-c4ccccc4)c4ccc([nH]4)c(-c4ccccc4)c4nc(c(-c5ccccc5)c5ccc2[nH]5)C=C4)C=C3)cc1	92.8%	96%	33%	–	–	–
C[n+]1ccc(Sc2c(F)c(F)c(-c3c4nc(c(-c5c(F)c(F)c(Sc6cc[n+](C)cc6)c(F)c5F)c5ccc([nH]5)c(-c5c(F)c(F)c(Sc6cc[n+](C)cc6)c(F)c5F)c5nc(c(-c6c(F)c(F)c(Sc7cc[n+](C)cc7)c(F)c6F)c6ccc3[nH]6)C=C5)C=C4)c(F)c2F)cc1.[I-].[I-].[I-].[I-]	20.3%	89%	25%	240 nM	–	–
C[n+]1ccc(-c2c3nc(c(-c4ccccc4)c4nc(c(-c5cc[n+](C)cc5)c5ccc([nH]5)c(-c5ccccc5)c5ccc2[nH]5)C=C4)C=C3)cc1.[I-].[I-]	19.5%	91%	18%	136 nM	–	–
C1=Cc2nc1c(-c1ccccc1)c1ccc([nH]1)c(-c1ccccc1)c1nc(c(-c3ccccc3)c3ccc([nH]3)c2-c2ccccc2)C=C1	100%	–	–	–	–	–
O=S(=O)([O-])c1ccc(-c2c3nc(c(-c4ccc(S(=O)(=O)[O-])cc4)c4ccc([nH]4)c(-c4ccc(S(=O)(=O)[O-])cc4)c4nc(c(-c5ccc(S(=O)(=O)[O-])cc5)c5ccc2[nH]5)C=C4)C=C3)cc1.[Na+].[Na+].[Na+].[Na+]	76.1%	91%	24%	–	–	–

Reference: ChEMBL document CHEMBL3875199, “Photodynamic effect of meso-(aryl)porphyrins and meso-(1-methyl-4-pyridinium)porphyrins on HaCaT keratinocytes” (Bioorg Med Chem Lett, 2017)
